# Legend:
# [1] = target: Botulinum neurotoxin type A (Clostridium botulinum) (UniProt P0DPI0); assay: Inhibition of Clostridium botulinum recombinant BoNT/A light chain using N-terminal acetylated, C-terminal aminated SNAP-25 (187-203) as substrate at 20 uM by reverse-phase HPLC analysis
# Outline: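 Recombinant BoNT/A LC with SNAP-25 187–203 peptide substrate in 40 mM HEPES–0.05% Tween, pH 7.3, with 0.5 mg/mL BSA and 50 μM excess Zn, at 37 °C. Quenched with TFA; reverse-phase HPLC product/substrate peak areas give percent inhibition, run in duplicate.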
# [2] = target: Botulinum neurotoxin type A (Clostridium botulinum, UniProt P0DPI0); assay: Inhibition of Clostridium botulinum recombinant BoNT/A light chain using N-terminal acetylated, C-terminal aminated SNAP-25 (187-203) as substrate by reverse-phase HPLC analysis
# Outline: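 Same HPLC LC cleavage assay (pH 7.3 HEPES/Tween, BSA, excess Zn, 37 °C). […] Ki comes from velocity versus substrate at several inhibitor levels, globally fit to a competitive model.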
# Plasmodium falciparum [3] = assay: Antimalarial activity against CQ-resistant, MFQ-susceptible Plasmodium falciparum W2 clone Indochina 1 isolate assessed as inhibition of parasite proliferation by MSF assay; format: functional, organism-based
# Outline: (§1)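 SYBR Green I fluorescence (MSF) microtiter drug-sensitivity assay: malarial DNA content is the measure of in vitro parasite proliferation. Resistance index is the IC90 ratio of the resistant strain to D6.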
# Plasmodium falciparum [4] = assay: Antimalarial activity against CQ, MFQ-susceptible Plasmodium falciparum D6 clone Sierra 1/UNC isolate assessed as inhibition of parasite proliferation by MSF assay; format: functional, organism-based; outline: as §1
# Plasmodium falciparum [5] = assay: Antimalarial activity against CQ, MFQ-resistant Plasmodium falciparum TM91C235 clone Southeast asian isolate assessed as inhibition of parasite proliferation by MSF assay; format: functional, organism-based; outline: as §1
# Plasmodium falciparum [6] = assay: Resistance index, ratio of IC90 for CQ, MFQ-resistant Plasmodium falciparum TM91C235 clone Southeast asian isolate to IC90 for CQ, MFQ-susceptible Plasmodium falciparum D6 clone Sierra 1/UNC isolate; format: functional; outline: as §1
# Plasmodium falciparum [7] = assay: Resistance index, ratio of IC90 for CQ-resistant, MFQ-susceptible Plasmodium falciparum W2 clone Indochina 1 isolate to IC90 for CQ, MFQ-susceptible Plasmodium falciparum D6 clone Sierra 1/UNC isolate; format: functional; outline: as §1
# HepG2 = assay: Cytotoxicity against human HepG2 cells assessed as cell viability after 48 hrs by MTT assay; format: cell-based; details: HepG2, 48 h
# [8] = Selectivity index, ratio of IC50 for human HepG2 cells to IC50 for CQ-resistant, MFQ-susceptible Plasmodium falciparum W2 clone Indochina 1 isolate; format: toxicity, cell-based; details: read-out: Ratio IC50
# [9] = Selectivity index, ratio of IC50 for human HepG2 cells to IC50 for CQ, MFQ-susceptible Plasmodium falciparum D6 clone Sierra 1/UNC isolate; format: toxicity, cell-based; details: read-out: Ratio IC50
# [10] = Selectivity index, ratio of IC50 for human HepG2 cells to IC50 for CQ, MFQ-resistant Plasmodium falciparum TM91C235 clone Southeast asian isolate; format: toxicity, cell-based; details: read-out: Ratio IC50
# Botulinum neurotoxin type A (Clostridium botulinum), sequence (P0DPI0 2-448 limits assumed): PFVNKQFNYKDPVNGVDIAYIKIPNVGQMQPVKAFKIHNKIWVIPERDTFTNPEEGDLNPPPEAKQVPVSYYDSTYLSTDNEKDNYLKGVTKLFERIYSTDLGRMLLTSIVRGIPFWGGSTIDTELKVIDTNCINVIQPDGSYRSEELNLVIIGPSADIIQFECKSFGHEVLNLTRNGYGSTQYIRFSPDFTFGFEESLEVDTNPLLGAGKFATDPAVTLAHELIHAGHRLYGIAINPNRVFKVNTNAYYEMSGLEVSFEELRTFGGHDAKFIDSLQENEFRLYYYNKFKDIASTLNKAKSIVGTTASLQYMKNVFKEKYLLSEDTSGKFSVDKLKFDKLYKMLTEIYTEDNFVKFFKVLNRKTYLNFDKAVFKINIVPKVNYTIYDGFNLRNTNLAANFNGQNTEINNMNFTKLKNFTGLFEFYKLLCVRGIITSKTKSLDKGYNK
# Botulinum neurotoxin type A, sequence (P0DPI0 2-448 limits assumed): as above
Compound,inhibition [1],IC50 [2],Ki [2],IC50 (Plasmodium falciparum [3]),IC90 (Plasmodium falciparum [3]),IC50 (Plasmodium falciparum [4]),IC90 (Plasmodium falciparum [4]),IC50 (Plasmodium falciparum [5]),IC90 (Plasmodium falciparum [5]),Ratio (Plasmodium falciparum [6]),Ratio (Plasmodium falciparum [7]),IC50 (HepG2),selectivity ratio [8],selectivity ratio [9],selectivity ratio [10]
CC(=O)O[C@@H]1CC[C@@]2(C)[C@@H](C1)C[C@@H](OC(C)=O)[C@@H]1[C@@H]2C[C@H](OC(C)=O)[C@]2(C)[C@@H]([C@H](C)CCCNCCCNc3ccnc4cc(Cl)ccc34)CC[C@@H]12,81.4%,2280 nM,5670 nM,9.42 nM,19 nM,9.72 nM,13.8 nM,14.5 nM,31.9 nM,2.31,1.38,980 nM,104,101,67
CC(=O)O[C@H]1C[C@H]2[C@@H]([C@H](OC(C)=O)C[C@@H]3C[C@H](NC(=O)OC(C)(C)C)CC[C@@]32C)[C@@H]2CC[C@H]([C@H](C)CCCN(C)CCCNc3ccnc4cc(Cl)ccc34)[C@@]12C,59.6%,6620 nM,,,,,,,,,,,,,
N=C(N)c1ccc(Oc2ccc(-c3cc4ccc(C(=N)N)cc4[nH]3)cc2)cc1,,2620 nM,,,,,,,,,,,,,
CC(=O)O[C@H]1C[C@H]2[C@@H]([C@H](OC(C)=O)C[C@@H]3C[C@H](NC(=O)OC(C)(C)C)CC[C@@]32C)[C@@H]2CC[C@H]([C@H](C)CCCNCCCNc3ccnc4cc(Cl)ccc34)[C@@]12C,74.9%,3240 nM,,,,,,,,,,,,,
CC(=O)O[C@H]1C[C@H]2[C@@H]([C@H](OC(C)=O)C[C@@H]3C[C@H](NC(=O)OC(C)(C)C)CC[C@@]32C)[C@@H]2CC[C@H]([C@H](C)CCCN(C)CCNc3ccnc4cc(Cl)ccc34)[C@@]12C,30%,6780 nM,,8.05 nM,11.7 nM,8.93 nM,10.9 nM,16.3 nM,22.6 nM,2.07,1.07,2360 nM,293,264,144
CC(=O)O[C@H]1C[C@H]2[C@@H]([C@H](OC(C)=O)C[C@@H]3C[C@@H](NCCCCCCNc4ccnc5cc(Cl)ccc45)CC[C@@]32C)[C@@H]2CC[C@H]([C@H](C)CCCNCCCCCCNc3ccnc4cc(Cl)ccc34)[C@@]12C,89.6%,,389 nM,,,,,,,,,,,,
CC(=O)O[C@H]1C[C@H]2[C@@H]([C@H](OC(C)=O)C[C@@H]3C[C@@H](NCCCCCCNc4ccnc5cc(Cl)ccc45)CC[C@@]32C)[C@@H]2CC[C@H]([C@H](C)CCCNCCCCNc3ccnc4cc(Cl)ccc34)[C@@]12C,95.4%,,103 nM,,,,,,,,,,,,
CC(=O)O[C@H]1C[C@H]2[C@@H]([C@H](OC(C)=O)C[C@@H]3C[C@H](N)CC[C@@]32C)[C@@H]2CC[C@H]([C@H](C)CCCN(CCCNc3ccnc4cc(Cl)ccc34)CCC[C@@H](C)[C@H]3CC[C@H]4[C@@H]5[C@H](OC(C)=O)C[C@@H]6C[C@H](N)CC[C@]6(C)[C@H]5C[C@H](OC(C)=O)[C@]34C)[C@@]12C,92.8%,630 nM,,218 nM,414 nM,245 nM,321 nM,297 nM,313 nM,0.97,1.29,2130 nM,10,9,7
CC(=O)O[C@H]1C[C@H]2[C@@H]([C@H](OC(C)=O)C[C@@H]3CC(=O)CC[C@@]32C)[C@@H]2CC[C@H]([C@H](C)CCCNCCCCNc3ccnc4cc(Cl)ccc34)[C@@]12C,81.5%,,,175 nM,,,,214 nM,,,,1230 nM,7,6,6
CC(=O)O[C@H]1C[C@H]2[C@@H]([C@H](OC(C)=O)C[C@@H]3C[C@@H](NCCCCNc4ccnc5cc(Cl)ccc45)CC[C@@]32C)[C@@H]2CC[C@H]([C@H](C)CCCNCCCCNc3ccnc4cc(Cl)ccc34)[C@@]12C,96.7%,,300 nM,,,,,,,,,,,,
CC(=O)O[C@@H]1CC[C@@]2(C)[C@@H](C1)C[C@@H](OC(C)=O)[C@@H]1[C@@H]2C[C@H](OC(C)=O)[C@]2(C)[C@@H]([C@H](C)CCCNCCNc3ccnc4cc(Cl)ccc34)CC[C@@H]12,74%,3800 nM,6990 nM,,32.5 nM,,34.2 nM,,77.9 nM,,,,,,
CC(=O)O[C@@H]1CC[C@@]2(C)[C@@H](C1)C[C@@H](OC(C)=O)[C@@H]1[C@@H]2C[C@H](OC(C)=O)[C@]2(C)[C@@H]([C@H](C)CCCNCCCCCCNc3ccnc4cc(Cl)ccc34)CC[C@@H]12,83.3%,,,56.4 nM,,91 nM,,104 nM,,,,2640 nM,47,29,25
CC(=O)O[C@H]1C[C@H]2[C@@H]([C@H](OC(C)=O)C[C@@H]3C[C@H](NC(=O)OC(C)(C)C)CC[C@@]32C)[C@@H]2CC[C@H]([C@H](C)CCCN(CCCNc3ccnc4cc(Cl)ccc34)CCC[C@@H](C)[C@H]3CC[C@H]4[C@@H]5[C@H](OC(C)=O)C[C@@H]6C[C@H](NC(=O)OC(C)(C)C)CC[C@]6(C)[C@H]5C[C@H](OC(C)=O)[C@]34C)[C@@]12C,6.42%,,,,,,,369 nM,,,,35400 nM,96,96,96
CC(=O)O[C@H]1C[C@H]2[C@@H]([C@H](OC(C)=O)C[C@@H]3C[C@H](O)CC[C@@]32C)[C@@H]2CC[C@H]([C@H](C)CCCNCCCCCCNc3ccnc4cc(Cl)ccc34)[C@@]12C,62.9%,,,33.9 nM,,36.6 nM,,40.6 nM,,,,2040 nM,60,56,50
CC(=O)O[C@H]1C[C@H]2[C@@H]([C@H](OC(C)=O)C[C@@H]3CC(=O)CC[C@@]32C)[C@@H]2CC[C@H]([C@H](C)CCCNCCCCCCNc3ccnc4cc(Cl)ccc34)[C@@]12C,77.2%,,,42.1 nM,,47.5 nM,,51.6 nM,,,,1280 nM,30,27,25
Clc1ccc2c(NCCNC34CC5CC(CC(C5)C3)C4)ccnc2c1,,11800 nM,,,,,,,,,,,,,
CC(=O)O[C@H]1C[C@H]2[C@@H]([C@H](OC(C)=O)C[C@@H]3C[C@H](O)CC[C@@]32C)[C@@H]2CC[C@H]([C@H](C)CCCNCCCCNc3ccnc4cc(Cl)ccc34)[C@@]12C,80.8%,,,33.8 nM,,52.1 nM,,56.3 nM,,,,1580 nM,47,30,28
CC(=O)O[C@@H]1CC[C@@]2(C)[C@@H](C1)C[C@@H](OC(C)=O)[C@@H]1[C@@H]2C[C@H](OC(C)=O)[C@]2(C)[C@@H]([C@H](C)CCCNCCCCNc3ccnc4cc(Cl)ccc34)CC[C@@H]12,69%,,,23.9 nM,,46.5 nM,,54.5 nM,,,,2560 nM,107,55,47
C[C@@H]1CC[C@H]2[C@@H](C)C(=O)O[C@@H]3O[C@@]4(C)CC[C@@H]1[C@]32OO4 [ARTEMISININ],,,,6.7 nM,11.5 nM,9 nM,12.8 nM,13.4 nM,17.4 nM,1.36,0.9,,,,
CC(=O)O[C@H]1C[C@H]2[C@@H]([C@H](OC(C)=O)C[C@@H]3C[C@H](NCCCCCCNc4ccnc5cc(Cl)ccc45)CC[C@@]32C)[C@@H]2CC[C@H]([C@H](C)CCCNCCCCCCNc3ccnc4cc(Cl)ccc34)[C@@]12C,95.5%,,285 nM,,,,,,,,,,,,
CC(=O)O[C@H]1C[C@H]2[C@@H]([C@H](OC(C)=O)C[C@@H]3C[C@H](NCCCCCCNc4ccnc5cc(Cl)ccc45)CC[C@@]32C)[C@@H]2CC[C@H]([C@H](C)CCCNCCCCNc3ccnc4cc(Cl)ccc34)[C@@]12C,93.7%,,300 nM,,,,,,,,,,,,
CCN(CC)CCCC(C)Nc1ccnc2cc(Cl)ccc12 (stereo not given) [CHLOROQUINE],6.51%,,,,698 nM,,16.1 nM,,373 nM,,,,,,

# — ChEMBL document CHEMBL3259704, “Second generation steroidal 4-aminoquinolines are potent, dual-target inhibitors of the botulinum neurotoxin serotype A metalloprotease and P. falciparum malaria” (J Med Chem, 2014)
